Activity calls are given as the source filed them.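 The calls were made as follows, unless noted: active = GFP response above 150% of the DMSO level; inconclusive = fewer than 70 events counted for a yeast strain; inactive = the rest.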
Experiments:
[1] = RPL19A-GFP modulators, yeast TOR pathway, confirmation, cell-based, S. cerevisiae, flow cytometry, cherry picks, mother/daughter gates (AID 2270;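 active = GFP response below 50% of the DMSO control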); conditions: S. cerevisiae RPL19A-GFP strain, 3 h, at 10 µM, stronger effect = lower value, 100 = same GFP as DMSO wells
[2] = LAP4-GFP expression modulators in yeast, confirmation, cell-based, cherry picks, flow cytometry, mother/daughter gates (AID 2271;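 active = GFP response above 150% of the DMSO control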;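 also: ratio of sample to DMSO plate mean so 100% equals DMSO level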); conditions: S. cerevisiae LAP4-GFP strain, 3 h, at 10 µM, stronger effect = higher value, 100 means same as DMSO control
How it was run: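 System – GFP-fusion yeast strain · Amount – 0.2 OD600 cells · Buffer or medium – SC growth medium · Dosing – single test-compound dose, 10 µM final · Schedule – 3 h treatment at 30 °C with rotation · Detection – GFP by flow cytometry · Read-out – per-gate (all, mother, daughter) GFP response vs DMSO · Benchmarks – positive rapamycin (400 ng/mL), negative DMSO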

[3] = modulators of MEP2-GFP levels in yeast, confirmation, S. cerevisiae, flow cytometry GFP, cherry picks (AID 2272;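 active = GFP response above 150% of the DMSO control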;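 also: ratio of well signal to plate DMSO mean so 100% equals DMSO level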); conditions: S. cerevisiae MEP2-GFP strain, 3 h, at 10 µM, stronger effect = higher value
[4] = AGP1-GFP expression modulators, hit retest, confirmation, cell-based, flow cytometry, S. cerevisiae, cherry picks (AID 2273);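 also: median GFP channel fluorescence over the whole cell population gate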; conditions: S. cerevisiae AGP1-GFP strain, 3 h, at 10 µM
[5] = modulators of CIT2-GFP expression in yeast, confirmation, S. cerevisiae, GFP fusion, cherry picks, mother/daughter gates (AID 2274); conditions: S. cerevisiae CIT2-GFP strain, flow cytometry, 3 h, at 10 µM, stronger effect = higher value
[6] = measured here: daughter cell gate
[7] = measured here: mother cell gate
[8] = measured here: daughter cell gate response
[9] = measured here: mother cell gate response

| Structure (SMILES) | GFP response vs DMSO [1] | GFP response vs DMSO [1, 6] | GFP response vs DMSO [1, 7] | GFP response relative to DMSO [2] | GFP response relative to DMSO [2, 8] | GFP response relative to DMSO [2, 9] | GFP response vs DMSO [3] | GFP response, % of DMSO [4] | GFP response, % of DMSO [5] | GFP response, % of DMSO [5, 6] | GFP response, % of DMSO [5, 7] |
| --- | --- | --- | --- | --- | --- | --- | --- | --- | --- | --- | --- |
| CCCc1[nH]nc2c1C(c1ccc(OC)c(Cn3nc(C)c(Br)c3C)c1)C(C#N)=C(N)O2 (centres undefined) | 95% (inactive) | 94.2% | 96.2% | 97.7% (inactive) | 97.9% | 98.5% | 99.5% (inactive) | 99.3% (inactive) | 97.8% (inactive) | 98.3% | 95.6% |
| COc1cc(/C=C/C(=O)c2c(O)ccc3c(C)cc(=O)oc23)ccc1O | 95% (inactive) | 94.4% | 95.8% | 124% (inactive) | 120% | 130% | 98.3% (inactive) | 92.5% (inactive) | 96.9% (inactive) | 101% | 93.8% |
| COc1ccc(-c2ccc(SCC(=O)N3c4ccccc4CC3C)nn2)cc1OC (centres undefined) | 99.1% (inactive) | 98% | 99.3% | 100% (inactive) | 101% | 101% | 102% (inactive) | 99.3% (inactive) | 96.4% (inactive) | 96.4% | 95.6% |
| O=C(c1ccc([N+](=O)[O-])o1)N(Cc1nnc(-c2ccccc2Cl)o1)C1CC1 | 99.4% (inactive) | 100% | 99.5% | 98.2% (inactive) | 99.1% | 98.4% | 99% (inactive) | 101% (inactive) | 98.8% (inactive) | 101% | 96.8% |
| CCOc1ccc(-c2nc(-c3ccc(OC)cc3)no2)cc1OCC | 101% (inactive) | 101% | 101% | 94.2% (inactive) | 92.2% | 93.6% | 102% (inactive) | 96% (inactive) | 99.3% (inactive) | 100% | 99.1% |
| Cc1c(Cc2ccccc2)c(NCCN(C)C)n2c(nc3ccccc32)c1C#N | 116% (inactive) | 45.5% | 99% | 249% (active) | 167% | 218% | 187% (active) | 143% (inactive) | 116% (inactive) | 135% | 92.8% |
| CC1CC2=C(CC1/C=N/NC(N)=S)C(C)(C)CCC2 (centres undefined) | 96.4% (inactive) | 92.7% | 95.3% | 110% (inactive) | 106% | 113% | 107% (inactive) | 97.5% (inactive) | 91.5% (inactive) | 88.4% | 90.7% |
| COc1ccc(NC2=C(Cl)C(=O)N(CCc3ccccc3)C2=O)cc1 | 98.7% (inactive) | 99.3% | 99.2% | 97.7% (inactive) | 99.3% | 96.5% | 104% (inactive) | 103% (inactive) | 102% (inactive) | 102% | 103% |
| O=S(=O)(c1ccccc1)N1N=C(c2cccs2)CC1c1ccc(Br)cc1 (centres undefined) | 98% (inactive) | 99.4% | 98.4% | 97.9% (inactive) | 99.2% | 97.2% | 102% (inactive) | 98.3% (inactive) | 98.3% (inactive) | 97.2% | 97.3% |
| Cc1cc(=O)oc2c(C(=O)/C=C\c3cccs3)c(O)ccc12 | 98% (inactive) | 100% | 95.3% | 145% (inactive) | 136% | 154% | 107% (inactive) | 101% (inactive) | 95.9% (inactive) | 99.2% | 91.9% |
| Cc1cc(NCCN2CCOCC2)n2ncc(-c3ccccc3)c2n1 | 99.6% (inactive) | 99.8% | 99.4% | 107% (inactive) | 110% | 107% | 103% (inactive) | 89.3% (inactive) | 103% (inactive) | 99.3% | 104% |
| O=C1C2C3C=CC(CNS(=O)(=O)c4ccccc4[N+](=O)[O-])(O3)C2C(=O)N1c1ccccc1 (centres undefined) | 97.6% (inactive) | 97.3% | 97.3% | 98.6% (inactive) | 99.7% | 98.2% | 101% (inactive) | 101% (inactive) | 107% (inactive) | 106% | 107% |
| C/C(CCC12CC3CC(CC(C3)C1)C2)=N\NC(N)=S | 87.9% (inactive) | 84.6% | 90.7% | 133% (inactive) | 125% | 135% | 98.3% (inactive) | 96% (inactive) | 89.8% (inactive) | 88.1% | 87.8% |
| COCCN(CCOC)S(=O)(=O)c1ccc(C(=O)Nc2nnc(C3CC3)o2)cc1 | 101% (inactive) | 99.8% | 101% | 93.8% (inactive) | 94.1% | 95.2% | 100% (inactive) | 101% (inactive) | 106% (inactive) | 105% | 106% |
